Results published in ChEMBL document CHEMBL1137287, “Peptidyl-urea based inhibitors of soluble epoxide hydrolases” (Bioorg Med Chem Lett, 2006).

Experiments:
[1] = target: T1, Bifunctional epoxide hydrolase 2 (Homo sapiens, UniProt P34913); test: Inhibition of human recombinant soluble Epoxide hydrolase
T1 sequence (P34913 whole entry): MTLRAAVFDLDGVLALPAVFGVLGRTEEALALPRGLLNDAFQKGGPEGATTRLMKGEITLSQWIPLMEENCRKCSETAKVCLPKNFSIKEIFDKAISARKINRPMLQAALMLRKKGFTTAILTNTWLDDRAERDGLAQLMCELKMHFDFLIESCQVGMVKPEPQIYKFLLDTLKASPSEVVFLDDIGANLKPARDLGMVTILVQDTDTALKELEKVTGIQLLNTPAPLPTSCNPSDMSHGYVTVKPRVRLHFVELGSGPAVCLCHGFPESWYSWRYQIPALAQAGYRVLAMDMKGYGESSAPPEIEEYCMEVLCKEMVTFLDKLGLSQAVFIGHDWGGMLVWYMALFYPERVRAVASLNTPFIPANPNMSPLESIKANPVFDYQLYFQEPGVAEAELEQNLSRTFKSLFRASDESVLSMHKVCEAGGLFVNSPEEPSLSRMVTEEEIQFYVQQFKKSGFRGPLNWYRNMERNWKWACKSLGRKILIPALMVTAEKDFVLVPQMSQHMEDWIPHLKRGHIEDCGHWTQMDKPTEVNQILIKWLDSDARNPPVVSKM

[2] = Solubility in sodium phosphate buffer at pH 7.4; format: physicochemical
Method in brief: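 Solubility measured in sodium phosphate buffer, 100 mM, pH 7.4, following a previously described procedure.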

[3] = target: T2, Bifunctional epoxide hydrolase 2 (Mus musculus, UniProt P34914); test: Inhibition of mouse recombinant soluble Epoxide hydrolase
T2 sequence (P34914 whole entry): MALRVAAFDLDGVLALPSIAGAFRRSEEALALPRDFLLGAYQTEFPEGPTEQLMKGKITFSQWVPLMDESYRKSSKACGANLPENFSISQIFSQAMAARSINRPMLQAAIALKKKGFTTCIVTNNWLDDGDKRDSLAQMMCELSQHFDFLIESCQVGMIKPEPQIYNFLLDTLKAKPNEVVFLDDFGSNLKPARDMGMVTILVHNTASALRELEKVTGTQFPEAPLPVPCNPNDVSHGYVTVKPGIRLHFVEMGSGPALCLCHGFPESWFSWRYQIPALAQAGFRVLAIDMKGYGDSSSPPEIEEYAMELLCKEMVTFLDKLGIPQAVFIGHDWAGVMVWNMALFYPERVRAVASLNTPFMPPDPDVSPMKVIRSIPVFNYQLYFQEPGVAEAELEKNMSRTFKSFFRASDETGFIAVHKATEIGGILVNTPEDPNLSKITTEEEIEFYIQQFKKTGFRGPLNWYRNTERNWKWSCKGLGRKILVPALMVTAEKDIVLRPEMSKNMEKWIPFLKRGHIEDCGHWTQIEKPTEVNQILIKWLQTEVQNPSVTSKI

SMILES	IC50 [1] [µM]	solubility [2] [µM]	IC50 [3] [µM]
O=C(NCCCCCC(=O)N1CCC[C@H]1C(=O)O)NC12CC3CC(CC(C3)C1)C2	> 100	> 500	
O=C(CCCCCNC(=O)NC12CC3CC(CC(C3)C1)C2)N[C@@H](Cc1ccccc1)C(=O)O	2.7	> 500	
CC(O)[C@H](NC(=O)CCCCCNC(=O)NC12CC3CC(CC(C3)C1)C2)C(=O)O (stereo not given in full)	> 100	> 500	
CC(C)C[C@H](NC(=O)[C@H](Cc1ccccc1)NC(=O)CCCCCNC(=O)NC1CCCCC1)C(=O)O	0.88	> 500	
O=C(CCCCCNC(=O)NC1CCCCC1)N[C@@H](Cc1ccccc1)C(=O)O (stereo in doubt; form 1)	2.7		0.15
O=C(O)CCCNC(=O)NC12CC3CC(CC(C3)C1)C2		> 500	> 100
CC(C)[C@H](NC(=O)CCCCCNC(=O)NC12CC3CC(CC(C3)C1)C2)C(=O)O	55	> 500	
CC(C)[C@H](NC(=O)[C@H](Cc1ccccc1)NC(=O)CCCCCNC(=O)NC1CCCCC1)C(=O)O	0.1	> 500	
C[C@H](NC(=O)CCCNC(=O)NC12CC3CC(CC(C3)C1)C2)C(=O)O		> 500	> 100
N=C(N)NCCC[C@H](NC(=O)CCCCCNC(=O)NC12CC3CC(CC(C3)C1)C2)C(=O)O	> 100	> 500	
O=C(O)CNC(=O)NC1CCCCC1	> 100		> 100
O=C(O)CC[C@H](NC(=O)CCCCCNC(=O)NC12CC3CC(CC(C3)C1)C2)C(=O)O	> 100	> 500	
O=C(O)CNC(=O)[C@H](Cc1ccccc1)NC(=O)CCCCCNC(=O)NC1CCCCC1	1.5	> 500	
O=C(O)CC[C@H](NC(=O)CCCNC(=O)NC12CC3CC(CC(C3)C1)C2)C(=O)O		> 500	> 100
O=C(NCCCC(=O)N1CCC[C@H]1C(=O)O)NC12CC3CC(CC(C3)C1)C2		> 500	82
CCC(C)[C@H](NC(=O)CCCNC(=O)NC12CC3CC(CC(C3)C1)C2)C(=O)O (stereo not given in full)		> 500	1.3

SMILES	IC50 [1] [µM]	solubility [2] [µM]	IC50 [3] [µM]
CC(C)C[C@H](NC(=O)CCCCCNC(=O)NC12CC3CC(CC(C3)C1)C2)C(=O)O	> 100	> 500	
COC(=O)CCCCCNC(=O)NC12CC3CC(CC(C3)C1)C2	1.8		
C[C@H](NC(=O)CCCCCNC(=O)NC12CC3CC(CC(C3)C1)C2)C(=O)O	> 100	> 500	
O=C(CCCCCNC(=O)NC12CC3CC(CC(C3)C1)C2)N[C@@H](Cc1cnc[nH]1)C(=O)O	> 100	> 500	
O=C(O)C[C@H](NC(=O)[C@H](Cc1ccccc1)NC(=O)CCCCCNC(=O)NC1CCCCC1)C(=O)O	> 100	> 500	
O=C(CCCCCNC(=O)NC1CCCCC1)N[C@@H](Cc1ccccc1)C(=O)N[C@@H](Cc1c[nH]c2ccccc12)C(=O)O	0.1	> 500	
COC(=O)CCCCCNC(=O)NC1CCCCC1	3.2		0.11
CCC(C)[C@H](NC(=O)CCCCCNC(=O)NC12CC3CC(CC(C3)C1)C2)C(=O)O (stereo not given in full)	> 100	> 500	
CSCC[C@H](NC(=O)CCCCCNC(=O)NC12CC3CC(CC(C3)C1)C2)C(=O)O	> 100	> 500	
C[C@H](O)[C@H](NC(=O)[C@H](Cc1ccccc1)NC(=O)CCCCCNC(=O)NC1CCCCC1)C(=O)O	1.3	> 500	
O=C(CCCNC(=O)NC12CC3CC(CC(C3)C1)C2)N[C@@H](Cc1c[nH]c2ccccc12)C(=O)O		> 500	8.4
O=C(CCCNC(=O)NC12CC3CC(CC(C3)C1)C2)N[C@@H](Cc1ccc(O)cc1)C(=O)O		> 500	18
O=C(O)C[C@H](NC(=O)CCCNC(=O)NC12CC3CC(CC(C3)C1)C2)C(=O)O		> 500	> 100
CC(C)[C@H](NC(=O)CCCNC(=O)NC12CC3CC(CC(C3)C1)C2)C(=O)O		> 500	30
O=C(CCCNC(=O)NC12CC3CC(CC(C3)C1)C2)N[C@@H](CO)C(=O)O			47
